Here are results for 38 sequences from the array DNA melting data of Ke et al. (doi:10.1101/2024.01.08.574731).

Data set [1] can be described thus: melting temperature; fluorescence melt of hairpins on a sequencing array, two-state fit, raised by 9.35 °C to match UV melts. The following applies: sodium 0.088 M. Put shortly: (§1)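 Folding enthalpy and melting temperature were estimated with bootstrapped two-state fits and combined across four replicates by inverse-variance weighting, with fitted temperatures raised by 9.35 °C to match UV melts. The data were Cy3 fluorescence of library hairpins, with annealed Cy3 and quencher oligos, on a sequenced MiSeq flow cell in 50 mM Na-HEPES pH 8.0, 25 mM NaCl, imaged in 2.5 °C steps up to 60 °C and normalised to pre-quench Cy3 and control constructs.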

Data set [2] can be described thus: folding enthalpy; higher = less favourable; fluorescence melt of hairpins on a sequencing array, two-state fit. The following applies: sodium 0.088 M. The method in brief:
as §1

As to GATCGGGTGGCCGATC ((((((....)))))), in data set [1], the Tm worked out at 57 °C. For the same sequence, the folding enthalpy in data set [2] was -40.4 kcal/mol.
The corresponding values for GATCGGGTGTCCGATC ((((((....)))))) are 58.3 °C and -37.7 kcal/mol.
Turning to GATCGGGTTTCCGATC ((((((....)))))), the Tm in data set [1] was 60.7 °C. Further, in data set [2], the folding enthalpy was -39.9 kcal/mol.
The corresponding values for GATCGGTACACCGATC ((((((....)))))) are 62.2 °C and -40.4 kcal/mol.
As to GATCGGTACCCCGATC ((((((....)))))), the Tm in data set [1] was determined as 54.4 °C. For the same sequence, the folding enthalpy in data set [2] is -42.5 kcal/mol.
With GATCGGTACCCGATC ((((((...)))))), the Tm in data set [1] was determined as 57.2 °C. For the same sequence, the folding enthalpy in data set [2] was -39.3 kcal/mol.
Turning to GATCGGTATGCCGATC ((((((....)))))), the Tm in data set [1] is 62.1 °C. Besides, the folding enthalpy in data set [2] was -41.9 kcal/mol.
On to GATCGGTATTCCGATC ((((((....)))))), for which the Tm in data set [1] worked out at 58.4 °C. In data set [2], the folding enthalpy is -42 kcal/mol.
Taken in the same sequence, the figures for GATCGGTCAGCCGATC ((((((....)))))) were 59.8 °C and -41.8 kcal/mol.
Turning to GATCGGTCCCCCGATC ((((((....)))))), the Tm in data set [1] is 55.7 °C. Moreover, in data set [2], the folding enthalpy is -45 kcal/mol.
Taken in the same sequence, the figures for GATCGGTCCGCCGATC ((((((....)))))) were 60.1 °C and -42.5 kcal/mol.
As for GATCGGTCCTCCGATC ((((((....)))))), in data set [1], the Tm is 59.9 °C. The folding enthalpy in data set [2] was -38 kcal/mol.
Taken in the same sequence, the figures for GATCGGTCGGCCGATC ((((((....)))))) were 59.4 °C and -45.8 kcal/mol.
Taken in the same sequence, the figures for GATCGGTCTCCGATC ((((((...)))))) were 57.4 °C and -43.1 kcal/mol.
The corresponding values for GATCGGTCTGCCGATC ((((((....)))))) are 62.1 °C and -41.8 kcal/mol.
Turning to GATCGGTGGACCGATC ((((((....)))))), the Tm in data set [1] came to 57.2 °C. The folding enthalpy in data set [2] is -31.7 kcal/mol.
In the case of GATCGGTTAACCGATC ((((((....)))))), the Tm in data set [1] was 58.8 °C. Besides, the folding enthalpy in data set [2] is -47.3 kcal/mol.
Consider GATCGGTTATCCGATC ((((((....)))))), for which the Tm in data set [1] stood at 58.9 °C. Moreover, the folding enthalpy in data set [2] is -36.8 kcal/mol.
Taken in the same sequence, the figures for GATCGGTTGTCCGATC ((((((....)))))) were 57.1 °C and -33.8 kcal/mol.
The corresponding values for GATCGTAAAAACGATC ((((((....)))))) are 50.3 °C and -31.8 kcal/mol.
Take GATCGTAATCACGATC ((((((....)))))): in data set [1], the Tm came to 53.2 °C. The folding enthalpy in data set [2] was -45.7 kcal/mol.
Take GATCGTAATTACGATC ((((((....)))))): in data set [1], the Tm is 56.3 °C. Further, the folding enthalpy in data set [2] is -36 kcal/mol.
GATCGTACACACGATC ((((((....)))))): in data set [1], the Tm turned out to be 54.4 °C. The folding enthalpy in data set [2] is -40.7 kcal/mol.
Taken in the same sequence, the figures for GATCGTACGGACGATC ((((((....)))))) were 54.4 °C and -45.6 kcal/mol.
Consider GATCGTACTACGATC ((((((...)))))), for which, in data set [1], the Tm was determined as 56.5 °C. In addition, the folding enthalpy in data set [2] was -36.3 kcal/mol.
As to GATCGTACTGACGATC ((((((....)))))), the Tm in data set [1] came out at 55.2 °C. Besides, the folding enthalpy in data set [2] was -36.2 kcal/mol.
Turning to GATCGTAGCCACGATC ((((((....)))))), the Tm in data set [1] turned out to be 56.2 °C. Also, the folding enthalpy in data set [2] was -39.3 kcal/mol.
For GATCGTATAACGATC ((((((...)))))), in data set [1], the Tm is 55.7 °C. The folding enthalpy in data set [2] was -47.3 kcal/mol.
For GATCGTATCAACGATC ((((((....)))))), the Tm in data set [1] stood at 55 °C. Also, in data set [2], the folding enthalpy was -35.5 kcal/mol.
Taken in the same sequence, the figures for GATCGTATCACGATC ((((((...)))))) were 58.4 °C and -37.6 kcal/mol.
As for GATCGTATCTACGATC ((((((....)))))), the Tm in data set [1] was determined as 57.6 °C. For the same sequence, in data set [2], the folding enthalpy was -37.9 kcal/mol.
For the sequence GATCGTATGAACGATC ((((((....)))))), in data set [1], the Tm stood at 53.6 °C. The folding enthalpy in data set [2] is -31 kcal/mol.
Taken in the same sequence, the figures for GATCGTCAAAACGATC ((((((....)))))) were 55.1 °C and -40 kcal/mol.
On to GATCGTCACACGATC ((((((...)))))), for which the Tm in data set [1] is 57 °C. For the same sequence, the folding enthalpy in data set [2] is -37.8 kcal/mol.
Turning to GATCGTCATACGATC ((((((...)))))), the Tm in data set [1] was found to be 57.5 °C. Besides, the folding enthalpy in data set [2] was -33.8 kcal/mol.
As for GATCGTCCCAACGATC ((((((....)))))), the Tm in data set [1] was 55.6 °C. Further, in data set [2], the folding enthalpy was -40.2 kcal/mol.
Taken in the same sequence, the figures for GATCGTCCCCACGATC ((((((....)))))) were 53.9 °C and -41.8 kcal/mol.
The corresponding values for GATCGTCCGCACGATC ((((((....)))))) are 54.4 °C and -39.6 kcal/mol.
